Our source for the Ki, inhibition and IC50 values is ChEMBL document CHEMBL4270606, “Pyridine bioisosteres of potent GluN2B subunit containing NMDA receptor antagonists with benzo[7]annulene scaffold” (Eur J Med Chem, 2018).

By Ki is commonly meant the dissociation constant of the complex between target and ligand, obtained from inhibition or displacement. A higher Ki goes with weaker binding. For orientation: inhibition means the percentage by which the read-out fell short of the control. Low values mean little suppression, high ones strong suppression. The term IC50 denotes the concentration at which inhibition is half-maximal.

Experiment [1] has as its target Glutamate NMDA receptor; GRIN1/GRIN2B (Homo sapiens, UniProt Q05586+Q13224). Briefly: Displacement of [3H]-ifenprodil from GluN1a/GluN2B (unknown origin) expressed in L(tk-) cell membranes after 120 mins by scintillation counting analysis. (In a radioligand displacement assay an active substance lowers the binding of a labelled ligand.)
For the next experiment, the species on record is Sus scrofa. The experiment can be described thus: Displacement of [3H]-(+)-MK-801 from PCP binding site of NMDA receptor in pig brain cortex membranes at 1 uM after 120 mins by solid scintillation counting relative to control. It is filed as cell membranes. The gist of the method:
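Single 1 µM test concentration: inhibition (%) of 2 nM [3H]-(+)-MK-801 binding to pig brain cortex membranes (about 100 µg protein). Buffer was 5 mM TRIS/1 mM EDTA, pH 7.5, at rt. Nonspecific binding defined with 10 µM unlabeled (+)-MK-801. Bound radioactivity collected by filtration and counted by solid scintillation.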

Experiment [2] can be described thus: Displacement of [3H]-(+)-MK-801 from PCP binding site of NMDA receptor in pig brain cortex membranes after 120 mins by solid scintillation counting. It is filed as cell membranes, Sus scrofa. The procedure, abridged: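 Pig brain cortex membranes (about 100 µg protein) incubated with 2 nM [3H]-(+)-MK-801 and test compound at 10^-5 to 10^-9 mol/L (final) in 5 mM TRIS/1 mM EDTA, pH 7.5, at rt with shaking. Nonspecific binding defined with 10 µM unlabeled (+)-MK-801. Filtration, melted solid scintillator, [3H] counting. Duplicates. IC50 by non-linear regression, converted to Ki via Cheng-Prusoff (Kd 2.26 nM). Mean ± SEM of three experiments.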

Experiment [3] deals with Sigma non-opioid intracellular receptor 1 (Cavia porcellus, UniProt Q60492). Briefly: Displacement of [3H]-(+)-pentazocine from sigma1 receptor in guinea pig brain cortex membrane after 120 mins by scintillation counting method. The format is cell membranes.
In experiment [4] the target is T1, Sigma intracellular receptor 2 (Rattus norvegicus, UniProt Q5U3Y7).
T1 sequence (Q5U3Y7 whole entry): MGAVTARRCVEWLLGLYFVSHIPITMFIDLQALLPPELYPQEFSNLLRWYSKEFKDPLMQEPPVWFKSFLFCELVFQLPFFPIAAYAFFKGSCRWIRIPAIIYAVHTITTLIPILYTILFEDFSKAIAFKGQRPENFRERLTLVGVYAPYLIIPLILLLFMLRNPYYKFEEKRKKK
Briefly: Displacement of [3H]-di-o-tolylguanidine from sigma2 receptor in rat liver membranes incubated for 120 mins by scintillation counting method. The format is cell membranes, Membrane.

SMILES strings stand for the structures. Some results are limits rather than exact numbers.

Sequence of Glutamate NMDA receptor; GRIN1/GRIN2B (Q13224 whole entry, other chains not shown): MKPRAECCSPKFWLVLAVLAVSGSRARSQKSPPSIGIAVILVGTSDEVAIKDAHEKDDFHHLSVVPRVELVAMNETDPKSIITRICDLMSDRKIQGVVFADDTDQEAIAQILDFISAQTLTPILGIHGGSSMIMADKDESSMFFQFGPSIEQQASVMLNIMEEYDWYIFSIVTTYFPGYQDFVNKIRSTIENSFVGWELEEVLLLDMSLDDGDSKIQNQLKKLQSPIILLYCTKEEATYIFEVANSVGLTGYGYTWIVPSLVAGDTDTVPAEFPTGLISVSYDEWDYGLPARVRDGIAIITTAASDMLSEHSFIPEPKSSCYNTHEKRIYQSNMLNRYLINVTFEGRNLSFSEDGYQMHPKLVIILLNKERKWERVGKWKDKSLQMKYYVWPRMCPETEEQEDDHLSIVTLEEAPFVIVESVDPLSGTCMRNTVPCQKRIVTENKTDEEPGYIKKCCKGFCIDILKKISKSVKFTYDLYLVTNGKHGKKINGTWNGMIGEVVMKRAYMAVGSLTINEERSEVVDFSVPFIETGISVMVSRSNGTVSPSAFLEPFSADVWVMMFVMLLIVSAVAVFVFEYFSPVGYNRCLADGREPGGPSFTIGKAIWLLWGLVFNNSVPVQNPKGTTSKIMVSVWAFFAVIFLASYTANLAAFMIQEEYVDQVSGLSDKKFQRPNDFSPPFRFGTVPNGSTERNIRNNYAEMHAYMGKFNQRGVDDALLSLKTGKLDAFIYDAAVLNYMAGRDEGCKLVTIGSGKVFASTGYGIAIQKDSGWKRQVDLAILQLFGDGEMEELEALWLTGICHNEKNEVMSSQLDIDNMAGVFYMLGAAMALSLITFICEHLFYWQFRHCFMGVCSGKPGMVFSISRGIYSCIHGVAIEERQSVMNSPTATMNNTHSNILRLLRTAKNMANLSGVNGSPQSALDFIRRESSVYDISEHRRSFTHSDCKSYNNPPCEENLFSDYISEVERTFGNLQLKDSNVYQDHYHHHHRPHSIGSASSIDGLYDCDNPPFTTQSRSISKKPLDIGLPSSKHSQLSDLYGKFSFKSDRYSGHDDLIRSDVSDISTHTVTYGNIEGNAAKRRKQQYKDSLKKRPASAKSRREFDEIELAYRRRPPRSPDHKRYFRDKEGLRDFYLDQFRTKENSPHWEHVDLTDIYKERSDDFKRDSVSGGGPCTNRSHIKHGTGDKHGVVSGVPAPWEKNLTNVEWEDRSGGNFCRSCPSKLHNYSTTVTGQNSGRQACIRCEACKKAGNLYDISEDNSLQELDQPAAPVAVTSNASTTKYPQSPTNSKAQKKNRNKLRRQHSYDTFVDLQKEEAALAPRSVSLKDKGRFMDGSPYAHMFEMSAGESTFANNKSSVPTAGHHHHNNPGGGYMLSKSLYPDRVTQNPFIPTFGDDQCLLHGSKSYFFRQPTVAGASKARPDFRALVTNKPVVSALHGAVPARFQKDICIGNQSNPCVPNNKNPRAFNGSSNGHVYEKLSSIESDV
Sequence of Sigma non-opioid intracellular receptor 1 (Q60492 whole entry): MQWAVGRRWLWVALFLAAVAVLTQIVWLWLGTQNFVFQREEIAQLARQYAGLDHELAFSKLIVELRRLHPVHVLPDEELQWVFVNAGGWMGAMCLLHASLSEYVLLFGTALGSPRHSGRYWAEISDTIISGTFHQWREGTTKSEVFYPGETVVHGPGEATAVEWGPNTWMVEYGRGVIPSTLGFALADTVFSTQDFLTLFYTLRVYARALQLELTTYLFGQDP

As to `c1ccc(CCCNC2CCc3cccnc3CC2)cc1` (stereo not given), the values for the Ki in experiment [1], in experiment [3] and in experiment [4] were 302 nM, 992 nM and 276 nM, respectively. In the experiment listed under Sus scrofa, this compound gave an inhibition of 10%. The IC50 in experiment [2] was more than 1000 nM.

In the case of `c1ccc(CNC2CCc3cccnc3CC2)cc1` (stereo not given), the inhibition constant Ki in experiment [1] was more than 1000 nM; in experiment [3], 942 nM; in experiment [4], 490 nM. In the experiment listed under Sus scrofa, this compound displayed an inhibition of 0%. In addition, in experiment [2], the concentration for half-maximal inhibition (IC50) was more than 1000 nM.

As to `CN(CCCc1ccccc1)C1CCc2cccnc2CC1` (stereo not given), the results for the Ki in experiment [1], in experiment [3] and in experiment [4] were 445 nM, 261 nM and 68 nM, respectively. Moreover, in the experiment filed under Sus scrofa, the inhibition is 0%. For the same compound, in experiment [2], the IC50 was more than 1000 nM.

On to `CN(CCCCc1ccccc1)C1CCc2cccnc2CC1` (stereo not given), for which the Ki was determined as 477 nM in experiment [1], 263 nM in experiment [3] and 115 nM in experiment [4]. In addition, in the experiment listed under Sus scrofa, the inhibition worked out at 5%. In experiment [2], the IC50 is more than 1000 nM.

Consider `c1ccc(CCCCNC2CCc3cccnc3CC2)cc1` (stereo not given), for which the inhibition constant (Ki) in experiment [1] was 149 nM; in experiment [3], 214 nM; in experiment [4], 68 nM. In the experiment listed under Sus scrofa, this compound came in with an inhibition of 8%. The compound further had a 50% inhibitory concentration (IC50) in experiment [2] of more than 1000 nM.
